Results from ChEMBL document CHEMBL3745683, “Regulatory effect of hydroquinone-tetraethylene glycol conjugates on zebrafish pigmentation” (Bioorg Med Chem Lett, 2016).
Calls of active or inactive are those of the source.

What was measured:
Danio rerio [1] = organism: Danio rerio; experiment: Depigmentation effect on zebrafish assessed as eye color change from black to gray incubated for 63 hrs post fertilization by microscopic analysis; assay type: functional, organism-based
Procedure, shortened: (§1)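 Synchronized zebrafish embryos were kept in embryo medium containing compound at 50, 100 or 200 μM, added from DMSO to a final 0.1%. Mock control was 0.1% DMSO; positive control was HQ at 100 μM. Larval pigment spots were selected manually from dorsal-view microscope images, excluding eyes and yolk. Image analysis gave binary threshold, histogram and black-spot size; eye colour was scored visually. Data are means ± SEM versus mock.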

Danio rerio [2] = organism: Danio rerio; experiment: Depigmentation effect on zebrafish assessed as increase in histogram of black spots incubated for 63 hrs post fertilization by microscopic analysis; assay type: functional, organism-based; procedure, shortened: as §1
[3] = Drug degradation of compound assessed as Cu2+-mediated oxidation; assay type: physicochemical
Procedure, shortened: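 Compound at 0.1 mM in 1X PBS, pH 7.4, was treated with 20 μM Cu2+. UV absorption spectra were recorded over a time course.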

Danio rerio [4] = organism: Danio rerio; experiment: Depigmentation effect on zebrafish assessed as decrease in size of black spots incubated for 63 hrs post fertilization by microscopic analysis; assay type: functional, organism-based; procedure, shortened: as §1
Danio rerio [5] = organism: Danio rerio; experiment: Depigmentation effect on zebrafish assessed as increase in binary threshold incubated for 63 hrs post fertilization by microscopic analysis; assay type: functional, organism-based; procedure, shortened: as §1
[6] = Cytotoxicity against human HF16 cells assessed as decrease in cell viability at 200 uM after 24 hrs by MTT assay; assay type: cell-based
Procedure, shortened: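 HF-16 human fetal foreskin fibroblasts exposed to compound at 200 μM, with 0.1% DMSO as vehicle control, for 24 hr. Viability was read by MTT assay. Data are means ± SEM, compared against the vehicle control.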

[7] = 1-Octanol-water partition coefficient, log P of the compound by UV spectrophotometry-based shake flask method; assay type: physicochemical
[8] = Drug degradation assessed as hydrolysis in 1M NaOH […] by HPLC analysis; assay type: physicochemical; settings: buffer
[9] = Photostability of compound after 18 hrs under UV irradition condition; assay type: physicochemical
Procedure, shortened: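 Compound at 0.1 mM in 1X PBS, pH 7.4, was exposed to UV at ambient conditions for 18 h. UV spectra were compared before and after exposure; the HQ absorption band is at 289 nm.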

Danio rerio [10] = organism: Danio rerio; experiment: Inhibition pigmentation in zebrafish assessed as increase in binary threshold pre-treated with 0.2 mM compound at 9 hrs post fertilization followed by mock treatment for 37 hrs by microscopic analysis; assay type: functional, organism-based
Danio rerio [11] = organism: Danio rerio; experiment: Inhibition of alpha-MSH-induced pigmentation in zebrafish assessed as increase in histogram of black spots pre-treated with 0.2 mM compound at 9 hrs post fertilization followed by compound exposure for 37 hrs by microscopic analysis; assay type: functional, organism-based
Danio rerio [12] = organism: Danio rerio; experiment: Inhibition pigmentation in zebrafish assessed as increase in binary threshold pre-treated with 0.2 mM compound at 9 hrs post fertilization followed by compound exposure for 37 hrs by microscopic analysis; assay type: functional, organism-based
Danio rerio [13] = organism: Danio rerio; experiment: Inhibition of pigmentation in zebrafish assessed as increase in histogram of black spots pre-treated with 0.2 mM compound at 9 hrs post fertilization followed by compound exposure for 37 hrs by microscopic analysis; assay type: functional, organism-based
Danio rerio [14] = organism: Danio rerio; experiment: Inhibition of pigmentation in zebrafish assessed as decrease in size of black spots pre-treated with 0.2 mM compound at 9 hrs post fertilization followed by compound exposure for 37 hrs by microscopic analysis; assay type: functional, organism-based
Danio rerio [15] = organism: Danio rerio; experiment: Inhibition of alpha-MSH-induced pigmentation in zebrafish assessed as increase in binary threshold pre-treated with 0.2 mM compound at 9 hrs post fertilization followed by compound exposure for 37 hrs by microscopic analysis; assay type: functional, organism-based
[16] = Drug degradation assessed as hydrolysis at pH 3 to 9 by HPLC analysis; assay type: physicochemical; settings: buffer
Danio rerio [17] = organism: Danio rerio; experiment: Inhibition of alpha-MSH-induced pigmentation in zebrafish assessed as decrease in size of black spots pre-treated with 0.2 mM compound at 9 hrs post fertilization followed by compound exposure for 37 hrs by microscopic analysis; assay type: functional, organism-based
Danio rerio [18] = organism: Danio rerio; experiment: Inhibition of pigmentation in zebrafish assessed as decrease in size of black spots pre-treated with 0.2 mM compound at 9 hrs post fertilization followed by mock treatment for 37 hrs by microscopic analysis; assay type: functional, organism-based
Danio rerio [19] = organism: Danio rerio; experiment: Inhibition of pigmentation in zebrafish assessed as increase in histogram of black spots pre-treated with 0.2 mM compound at 9 hrs post fertilization followed by mock treatment for 37 hrs by microscopic analysis; assay type: functional, organism-based

Structure (SMILES)	Activity (Danio rerio [1])	Activity (Danio rerio [2])	Stability [3]	Activity (Danio rerio [4])	Activity (Danio rerio [5])	Activity [6]	logP [7]	Stability [8]	Stability [9]	inhibition (Danio rerio [10])	inhibition (Danio rerio [11])	inhibition (Danio rerio [12])	inhibition (Danio rerio [13])	inhibition (Danio rerio [14])	inhibition (Danio rerio [15])	Stability [16]	inhibition (Danio rerio [17])	inhibition (Danio rerio [18])	inhibition (Danio rerio [19])	Drug degradation ([3]; TDE = time-dependent effect)
COCCOCCOCCOCC(=O)Oc1ccc(O)cc1	Dose-dependent effect	Dose-dependent effect	Stable	Dose-dependent effect	Dose-dependent effect	Toxic	-0.036	Unstable	Stable											
COCCOCCOCCOCCOc1ccc(O)cc1	Dose-dependent effect	Dose-dependent effect	Stable	Dose-dependent effect	Dose-dependent effect	Non-toxic	-0.026		Stable	inactive	Active	Active	Active	Active	Active	Stable	Active	inactive	inactive	
Oc1ccc(O)cc1 [HYDROQUINONE]						Toxic	0.25		Unstable											tde
